In ChEMBL document CHEMBL1145895, “A new generation of N-aryl-N'-(1-alkyl-2-chloroethyl)ureas as microtubule disrupters: synthesis, antiproliferative activity, and beta-tubulin alkylation kinetics” (J Med Chem, 2003):

Key:
Assay type in all cases: functional, cell-based
[1] = system: B16; test: In vitro cytotoxic activity required to inhibit murine melanoma B16 cell line; settings: Mus musculus
Procedure, shortened: (§1)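 Alamar Blue viability assay. (1-5) × 10³ cells were seeded in RPMI 1640 with 10% bovine calf serum and preincubated 24 h. Increasing drug concentrations from DMSO stocks were added (final DMSO 0.5%) and cells incubated 72 h at 37 °C. Fluorescence read at ex 485/em 590 nm. IC50 is the dose inhibiting growth by 50%, mean of at least three independent determinations.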

[2] = system: K562; test: In vitro cytotoxic activity required to inhibit human chronic myelogenous leukemia K-562 cell line; procedure, shortened: as §1
[3] = system: MCF7; test: In vitro cytotoxic activity required to inhibit human estrogen-sensitive breast adenocarcinoma MCF-7 cell line; procedure, shortened: as §1
[4] = system: HT-29; test: In vitro cytotoxic activity required to inhibit human colon adenocarcinoma HT-29 cell line; procedure, shortened: as §1
[5] = system: L1210; test: In vitro cytotoxic activity required to inhibit murine lymphocytotic leukemia L1210 cell line; settings: Mus musculus; procedure, shortened: as §1
[6] = system: T-24; test: In vitro cytotoxic activity required to inhibit human bladder carcinoma T24 cell line; procedure, shortened: as §1
[7] = system: CHO-TAX 5-6; test: Cytotoxic activity on paclitaxel-resistant CHO-TAX 5-6 cell line expressing mutated tubulin; settings: Cricetulus griseus; procedure, shortened: as §1
[8] = system: CHO-VV 3-2; test: Cytotoxic activity on colchicine-resistant CHO-VV 3-2 cell line expressing mutated tubulin; settings: Cricetulus griseus; procedure, shortened: as §1
[9] = system: CHO; test: Cytotoxic activity on wild type CHO10001 cell line expressing mutated tubulin; settings: Cricetulus griseus; procedure, shortened: as §1

Structure (SMILES) | IC50 [1] [µM] | IC50 [2] [µM] | IC50 [3] [µM] | IC50 [4] [µM] | IC50 [5] [µM] | IC50 [6] [µM] | IC50 [7] [µM] | IC50 [8] [µM] | IC50 [9] [µM]
CCC(C)c1ccc(NC(=O)N[C@H](C)CCl)cc1 (some centres undefined) | 4.2 | 2 | 4.8 | 1.9 | 1.7 | 3.4 | – | – | –
CCC(C)c1ccc(NC(=O)N[C@H](CC)CCl)cc1 (some centres undefined) | 20 | 19 | 38 | 20 | 11 | 28 | – | – | –
CC(C)(C)c1ccc(NC(=O)NCCCl)cc1 | 8 | 3.6 | 11 | 4 | 3.3 | 6.3 | 3.1 | 13 | 7.6
C[C@@H](CCl)NC(=O)Nc1ccc2c(c1)CCC2 | > 100 | 91 | > 100 | > 100 | 41 | 92 | – | – | –
CC[C@@H](CCl)NC(=O)Nc1ccc(I)cc1 | 89 | 63 | 80 | 79 | 90 | 67 | – | – | –
CCC(C)c1ccc(NC(=O)N[C@@H](CC)CCl)cc1 (some centres undefined) | 27 | 27 | 51 | 28 | 12 | 38 | – | – | –
CC(C)c1ccc(NC(=O)N[C@@H](C)CCl)cc1 | 46 | 33 | > 100 | 65 | 28 | 54 | – | – | –
CC[C@H](CCl)NC(=O)Nc1ccc(C(C)(C)C)cc1 | 27 | 28 | 52 | 25 | 17 | 28 | – | – | –
CCC(C)c1ccc(NC(=O)N[C@@H](C)CCl)cc1 (some centres undefined) | 33 | 34 | 63 | 39 | 18 | 35 | – | – | –
O=C(NCCCl)Nc1ccc2ccccc2c1 | 6.3 | 2.5 | 7.3 | 2.6 | 2.9 | – | – | – | –
C[C@@H](CCl)NC(=O)Nc1ccc2c(c1)Cc1ccccc1-2 | 30 | 19 | 29 | 28 | 17 | 27 | – | – | –
C[C@H](CCl)NC(=O)Nc1ccc(C(C)(C)C)cc1 | 8.5 | 3.8 | 10 | 3.9 | 3.4 | 7 | 3.6 | 15 | 8.1
C[C@@H](CCl)NC(=O)Nc1ccc(C(C)(C)C)cc1 | 35 | 47 | 84 | 48 | 12 | 41 | 53 | 53 | 56
CC(C)c1ccc(NC(=O)N[C@H](C)CCl)cc1 | 2.3 | 0.9 | 2.9 | 1 | 0.9 | 1.9 | – | – | –
C[C@@H](CCl)NC(=O)Nc1ccc2ccccc2c1 | > 100 | 63 | > 100 | 86 | 20 | 71 | – | – | –
C[C@H](CCl)NC(=O)Nc1ccc2ccccc2c1 | 4.5 | 2.3 | 6 | 2.3 | 1.7 | 4 | – | – | –
C[C@@H](CCl)NC(=O)Nc1ccc(I)cc1 | 93 | 43 | 93 | 76 | 47 | 59 | 54 | 51 | 58
CC[C@@H](CCl)NC(=O)Nc1ccc(C(C)(C)C)cc1 | 27 | 26 | 60 | 24 | 17 | 29 | – | – | –
CC(C)c1ccc(NC(=O)NCCCl)cc1 | 4.7 | 1.9 | 4.7 | 2.3 | 2 | 3.6 | – | – | –
CC[C@H](CCl)NC(=O)Nc1ccc(I)cc1 | 49 | 31 | 52 | 34 | 87 | 46 | – | – | –
O=C(NCCCl)Nc1ccc(I)cc1 | 16 | 6.2 | 23 | 6 | 3.6 | 12 | 6.1 | 23 | 15
CCC(C)c1ccc(NC(=O)NCCCl)cc1 (centres undefined) | 5 | 2 | 5.2 | 1.8 | 2 | 3.7 | – | – | –
CC[C@H](CCl)NC(=O)Nc1ccc(C(C)C)cc1 | 33 | 19 | 55 | 28 | 14 | 32 | – | – | –
C[C@H](CCl)NC(=O)Nc1ccc2c(c1)Cc1ccccc1-2 | 9.3 | 5.1 | 10 | 6.6 | 4.2 | 7.4 | – | – | –
C[C@H](CCl)NC(=O)Nc1ccc(I)cc1 | 2.1 | 1 | 3.2 | 1.3 | 0.8 | 1.8 | 0.7 | 4.7 | 2.3
CC[C@@H](CCl)NC(=O)Nc1ccc(C(C)C)cc1 | 46 | 28 | 72 | 51 | 24 | 57 | – | – | –
C[C@H](CCl)NC(=O)Nc1ccc2c(c1)CCC2 | 11 | 5 | 11 | 6.4 | 4.2 | 7.4 | – | – | –
